Results reported in ChEMBL document CHEMBL1145071, “Oxindole-based compounds are selective inhibitors of Plasmodium falciparum cyclin dependent protein kinases” (J Med Chem, 2003).

Assays:
PFPK5(P.falciparum) = PFPK5(P.falciparum) (Plasmodium falciparum, UniProt P61075); assay: Inhibition of Plasmodium falciparum cyclin dependent protein kinase, PfPK5
Protein kinase Pfmrk = target: T1, Protein kinase Pfmrk (Plasmodium falciparum, UniProt P90584); assay: Inhibitory activity against Plasmodium falciparum cyclin dependent protein kinase, Pfmrk
T1 sequence (P90584 whole entry): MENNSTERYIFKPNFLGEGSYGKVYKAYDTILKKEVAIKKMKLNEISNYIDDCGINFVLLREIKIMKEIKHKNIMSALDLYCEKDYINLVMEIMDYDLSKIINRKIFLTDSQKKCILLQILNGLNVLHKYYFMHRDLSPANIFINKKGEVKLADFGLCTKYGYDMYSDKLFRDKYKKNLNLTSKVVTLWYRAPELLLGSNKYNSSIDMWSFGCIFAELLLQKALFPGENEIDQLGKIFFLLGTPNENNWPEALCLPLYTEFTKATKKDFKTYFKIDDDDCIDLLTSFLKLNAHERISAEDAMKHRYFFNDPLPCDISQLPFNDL

[1] = target: Cyclin-dependent kinase 1/cyclin B (Homo sapiens, UniProt P06493); assay: Inhibition of human Cyclin-dependent kinase 1 cyclin B; type: protein-complex assay
Plasmodium falciparum [2] = assay: Inhibitory activity against Plasmodium falciparum W2; type: functional, organism-based
Summary of the method: (§1)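 Cultured D6 (chloroquine-sensitive) and W2 (chloroquine-resistant) clones in A+ red cells, 6% hematocrit, 10% human serum, 90% N2/5% O2/5% CO2. Cultures at 3% parasitemia with at least 70% rings placed in drug-precoated wells for 24 h. [3H]-hypoxanthine then added for a further 18 h; uptake counted after harvest. IC50 from four-parameter nonlinear regression.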

Plasmodium falciparum [3] = assay: Inhibitory activity against Plasmodium falciparum D6; type: functional, organism-based; summary of the method: as §1

Chain of PFPK5(P.falciparum) (P61075 whole entry, looked up): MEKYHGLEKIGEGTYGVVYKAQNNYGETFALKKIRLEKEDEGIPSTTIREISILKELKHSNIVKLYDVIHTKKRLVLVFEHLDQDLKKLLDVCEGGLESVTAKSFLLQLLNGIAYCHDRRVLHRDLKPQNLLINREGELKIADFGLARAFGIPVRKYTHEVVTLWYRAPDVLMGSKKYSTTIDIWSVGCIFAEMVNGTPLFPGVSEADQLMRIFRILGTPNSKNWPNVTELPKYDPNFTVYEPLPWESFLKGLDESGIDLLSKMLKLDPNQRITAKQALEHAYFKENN

Row | IC50 (PFPK5(P.falciparum)) [µM] | IC50 (Protein kinase Pfmrk) [µM] | IC50 [1] [µM] | IC50 (Plasmodium falciparum [2]) [µM] | IC50 (Plasmodium falciparum [3]) [µM] | Structure (SMILES)
1 | 120 | 2.9 | 29 | > 14.6 | > 14.6 | Cc1ccc(C(=O)/C=C2/C(=O)Nc3ccc(Br)cc32)cc1
2 | – | > 57 | – | – | – | C/N=C/c1c(O)[nH]c2ccccc12
3 | – | 41.7 | – | – | – | CCOC(=O)/C(C#N)=C1/C(=O)Nc2ccccc21
4 | – | > 42 | – | – | – | O=C1Nc2ccccc2/C1=C\c1ccc(O)cc1
5 | – | 17.1 | – | – | – | COc1ccc2c(c1)/C(=C1/SC(=S)NC1=O)C(=O)N2
6 | – | > 37 | – | – | – | CC(=O)/C=C1/C(=O)Nc2ccccc21
7 | 130 | 3.5 | 12 | > 15.2 | > 15.2 | O=C1Nc2ccccc2/C1=C/C(=O)c1ccc(Br)cc1
8 | – | 24 | – | – | – | N#C/C(C(N)=O)=C1\C(=O)Nc2ccccc21
9 | 190 | 1.4 | 29 | > 14.4 | > 14.4 | O=C1Nc2ccc(Br)cc2/C1=C\C(=O)c1ccc(F)cc1
10 | 120 | 3.1 | 30 | > 15.2 | > 15.2 | O=C1Nc2ccc(Br)cc2/C1=C/C(=O)c1ccccc1
11 | – | > 19 | – | – | – | O=C1NC(=S)S/C1=C1\C(=O)Nc2ccc(F)cc21
12 | – | > 37 | – | – | – | O=C1Nc2ccccc2/C1=C\c1ccc(Cl)cc1
13 | – | > 21 | – | – | – | O=C1Nc2ccccc2/C1=C\C1CCCCN1 (configuration not stated)
14 | – | > 44 | – | – | – | CC(C)(C)C(=O)/C=C1/C(=O)Nc2ccccc21
15 | – | 17 | – | – | – | O=C1Nc2ccccc2/C1=C\c1c(Cl)cccc1Cl
16 | – | 15 | – | 3.8 | 3.8 | O=C1Cc2c([nH]c3ccc(Br)cc23)-c2ccccc2N1 [KENPAULLONE]
17 | – | 168 | – | – | – | COc1cc2ncnc(Nc3cccc(O)c3)c2cc1OC
18 | 150 | 4 | > 16 | > 20 | > 20 | O=C1Nc2ccccc2/C1=C\C(=O)c1ccccc1
19 | – | 4.3 | – | – | – | O=C1Nc2ccccc2/C1=C\c1ccc(C(F)(F)F)cc1
20 | – | 30 | – | 1.1 | 0.6 | O=Nc1c(-c2c(O)[nH]c3ccccc23)[nH]c2ccccc12 [INDIRUBIN-3-MONOXIME]
21 | – | 94 | – | 11.7 | 11.7 | COC(=O)[C@@]1(Cc2ccc(O)c(CC=C(C)C)c2)OC(=O)C(O)=C1c1ccc(O)cc1 [BUTYROLACTONE I]

Row | Structure (SMILES) | IC50 (PFPK5(P.falciparum)) [µM] | IC50 (Protein kinase Pfmrk) [µM] | IC50 [1] [µM] | IC50 (Plasmodium falciparum [2]) [µM] | IC50 (Plasmodium falciparum [3]) [µM]
22 | CC[C@H](CO)Nc1nc(NCc2ccccc2)c2ncn(C(C)C)c2n1 [SELICICLIB] | – | > 1000 | – | 28 | 33
23 | Cn1cnc2c(NCc3ccccc3)nc(NCCO)nc21 [OLOMOUCINE] | – | > 1000 | – | 8 | 2.7
24 | O=C1Cc2c([nH]c3ccc([N+](=O)[O-])cc23)-c2ccccc2N1 [ALSTERPAULLONE] | – | 51 | – | 4.3 | 4.3
25 | CC(C)[C@H](CO)Nc1nc(Nc2cccc(Cl)c2)c2ncn(C(C)C)c2n1 [PURVALANOLA] | – | 26 | – | 9.2 | 2.6
26 | CN[C@@H]1C[C@H]2O[C@@](C)([C@@H]1OC)n1c3ccccc3c3c4c(c5c6ccccc6n2c5c31)C(=O)NC4 (single isomer, unassigned) [STAUROSPORINE] | – | 4 | – | 0.15 | 0.19
